Assay outcomes as filed in PubChem BioAssay.
KCNQ1 act: potentiates or activates the human KCNQ1 potassium channel | P51787 | CHO-K1 KCNQ1, thallium flux FluxOR fluorescence; active compounds read high | B-score at 10 µM | 310,000 compounds, 0.35% hits | AID 2648;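 active = fluorescence ratio B-score, a plate-corrected score, at least three library SD, with initial intensity B-score within 5 SD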
Target sequence (P51787 whole entry, looked up): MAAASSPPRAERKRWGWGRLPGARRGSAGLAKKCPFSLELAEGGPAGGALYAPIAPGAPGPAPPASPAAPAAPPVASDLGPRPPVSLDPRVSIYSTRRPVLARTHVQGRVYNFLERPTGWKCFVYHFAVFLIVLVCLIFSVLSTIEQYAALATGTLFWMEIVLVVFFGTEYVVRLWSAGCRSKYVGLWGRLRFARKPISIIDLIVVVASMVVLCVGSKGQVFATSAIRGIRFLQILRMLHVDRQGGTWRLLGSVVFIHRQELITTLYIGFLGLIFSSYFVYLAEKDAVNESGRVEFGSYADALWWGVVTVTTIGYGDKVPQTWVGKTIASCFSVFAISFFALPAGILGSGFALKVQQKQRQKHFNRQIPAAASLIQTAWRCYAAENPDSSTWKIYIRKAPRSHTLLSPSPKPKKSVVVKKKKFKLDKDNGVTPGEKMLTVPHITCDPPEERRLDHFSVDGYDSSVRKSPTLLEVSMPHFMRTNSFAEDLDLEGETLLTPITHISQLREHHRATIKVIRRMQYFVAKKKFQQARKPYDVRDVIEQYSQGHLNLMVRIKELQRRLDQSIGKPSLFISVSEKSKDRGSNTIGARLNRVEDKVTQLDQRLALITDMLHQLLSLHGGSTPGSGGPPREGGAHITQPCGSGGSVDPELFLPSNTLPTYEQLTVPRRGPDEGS
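Material: CHO-K1 cells stably expressing KCNQ1. Medium: assay buffer for compound exposure, DMSO matched across wells. Reagent: K+/Tl+ depolarizing stimulus. Compound dosing: single-concentration screen. Times: 37 °C overnight plating, 90-min dark dye load, 20-min compound pretreatment. Technique: FluxOR Tl+ flux fluorescence.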
KCNK9 block: blocks the human KCNK9 two-pore domain potassium channel | Q9NPC2 | HEK293 KCNK9, FluxOR thallium flux fluorescence; active compounds read low | B-score at 10 µM | 310,000 compounds, 1.2% hits | AID 488922;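 active = ratio B-score over 3 SD below the library mean, with starting fluorescence within 5 SD of its mean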;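 note: negative B-score means less thallium flux so channel inhibition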
KCNK3 block: human KCNK3 channel inhibition, primary screen | O14649 | CHO-KCNK3 thallium flux, FluxOR fluorescence; active compounds read low | B-score at 10 µM | 340,000 compounds, 0.84% hits | AID 602410;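 active = B-score under library mean minus 4 SD, starting fluorescence ratio at most library mean plus 5 SD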;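 note: more negative B-score means stronger inhibition of thallium flux through KCNK3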
Kir21 inh: inhibitors of mouse Kir2.1 inward-rectifier potassium channel; P35561; HEK293-Kir2.1, FluxOR thallium flux fluorescence; active compounds read low; B-score at 10 µM; 310,000 compounds, 0.85% hits; AID 1672;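 active = fluorescence ratio B-score at or below minus 3 SD of library scores, with starting-brightness B-score within 2 SD, cut at about -4.2 in these data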;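 note: channel flux triggered by added potassium and thallium sulfate stimulus; B-score of peak minus minimum fluorescence over baseline after thallium stimulus; more negative B-score means stronger Kir2.1 block with less thallium influx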
KCNQ1 block: inhibitors of human KCNQ1 potassium channel; P51787; B-score at 10 µM; 310,000 compounds, 1.3% hits; CHO-K1 KCNQ1, FluxOR thallium flux fluorescence; active compounds read high; AID 2642;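 active = compounds whose thallium flux B-score, printed positive for inhibition, exceeds three library SD while starting fluorescence stays within three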;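 note: channel opened by potassium depolarization with thallium stimulus after 20 min compound exposure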
hERG protect: hERG (human) protection from proarrhythmic block | activation (rescue from dofetilide block), less the hit threshold, % at 10 µM | CHO-hERG, FluxOR thallium flux, dofetilide IC70 present | 310,000 compounds, 0.51% hits | Q12809;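 active = activation above the mean of controls blocked by dofetilide plus 5 SD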;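 note: thallium influx through hERG after potassium depolarization seen as dye fluorescence rise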
KCNK9 inh conf: confirmation of human KCNK9 potassium channel inhibitors; shares compounds with KCNK9 block; 4,900 compounds, 43% hits; HEK293 KCNK9 cells, FluxOR thallium flux fluorescence; inhibition, % at 10 µM;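 active = thallium signal inhibited by more than 5 SD of the compound-free buffer control wells, on both duplicate plates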;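 note: 0% = assay buffer control wells without compound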
Kir21 sel: selectivity of KCNK9 modulators against mouse Kir2.1 | shares compounds with KCNK9 block | inhibition, % at 10 µM | 4,900 compounds, 4% hits | Kir2.1 cells, FluxOR thallium flux fluorescence | AID 492993;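 active = thallium signal drop more than 5 SD beyond the mean of the no-compound control wells, seen in both duplicate plates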;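 note: signal is fluorescence rise after thallium addition divided by baseline fluorescence; plate controls were assay buffer only for no effect and full block by chlorpromazine control for full effect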
HEK293 Tl ctr: second check of KCNK9 modulator effects in non-induced HEK293 cells. shares compounds with KCNK9 block. FluxOR thallium flux. inhibition, % at 10 µM. 4,900 compounds, 40% hits. AID 492997;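 active = thallium signal drop beyond 5 SD of the untreated control mean, on both duplicate plates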;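 note: plate controls were buffer only IC0 wells for no effect and SID17386958 at its maximal inhibitory level for full effect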
An asterisk follows results filed as active; i = inactive; nt = not tested or not shown; ! = repeats disagree. Most compounds without a hit are left out; they make up all but 3.7% or so of the library.

SMILES | KCNQ1 act | KCNK9 block | KCNK3 block | Kir21 inh | KCNQ1 block | hERG protect | KCNK9 inh conf | Kir21 sel | HEK293 Tl ctr
O=C(O)c1ccccc1Cc1ccc2c(c1)CCCC2 | nt | nt | i | nt | nt | nt | nt | nt | nt
Cc1ccc(S(=O)(=O)Cn2nnnc2CN(Cc2ccco2)Cc2cccs2)cc1 | i | i | i | -0.74 | i | -7 | nt | nt | nt
Cc1ccc(NC(=O)CSc2nnc(/N=C/N(C)C)s2)cc1 | i | i | i | -2 | i | -10 | nt | nt | nt
CCOc1ccccc1N1CC(O)=C(c2nc3ccccc3s2)C1=N | i | i | i | 1.1 | i | -10 | nt | nt | nt
COc1ccccc1NS(=O)(=O)c1cc(NC(=O)C(C)C)ccc1N1CCCCC1 | i | -11* | i | 0.79 | i | -4 | 52%* | i | 35%*
O=C(NNC(=S)Nc1ccc(Cl)c(Cl)c1)c1ccccn1 | i | i | i | 0.43 | i | -11 | i | i | i
CC1Cc2ccccc2N1S(=O)(=O)c1cccc(C(=O)NCc2ccccn2)c1 (stereo not drawn) | nt | nt | i | nt | nt | nt | nt | nt | nt
CN(C(=O)CC1C(=O)NCCN1Cc1ccc(F)c(F)c1)C1CCCCC1 (stereo not drawn) | i | i | i | -0.89 | i | -9 | nt | nt | nt
N/C(=N\OC(=O)c1ccccc1Br)c1ccc([N+](=O)[O-])cc1 | i | i | i | -0.27 | i | -4 | nt | nt | nt
CC1CC2(CCCCC2)Nc2ccc3ccccc3c21 (stereo not drawn) | i | i | i | -0.14 | i | -4 | nt | nt | nt
N#Cc1cc(-c2ccc(Cl)cc2)cnc1Sc1ccccc1 | i | i | i | 0.98 | i | -11 | nt | nt | nt
O=C(Cn1cc(C(=O)c2cccs2)c2ccccc21)NC1CCCCC1 | i | -12* | i | 0.74 | i | -9 | 54%* | i | 28%*
COc1ccc(S(=O)(=O)N2CC3CCCN3c3cc(C(F)(F)F)ccc32)cc1 (stereo not drawn) | i | i | i | 0.94 | i | -12 | nt | nt | nt
COc1ccc(C(=O)C2CCCN(C(=O)c3ccc(C(C)=O)s3)C2)c(C)c1 (stereo not drawn) | i | i | i | -0.01 | i | -13 | i | i | i
CC(=O)/C(N=Nc1cccc(C(F)(F)F)c1)=C(\C)O | i | i | i | 1 | i | -4 | nt | nt | nt
COc1ccc(C(=O)NNC(=S)NC(=O)c2cccs2)cc1 | i | -9.1* | i | 0.69 | i | -8 | i | i | i
CC1(c2ccccc2)NC(=O)N(CC(=O)N2CCN(S(=O)(=O)c3cccs3)CC2)C1=O (stereo not drawn) | i | i | i | -0.56 | i | -14 | nt | nt | nt
O=C(CSC1=NCCS1)Nc1ccnc2ccccc12 | i | i | i | -0.35 | i | -23 | nt | nt | nt
CCc1ccc(CN(Cc2cccnc2)C(=O)/C=C/c2ccc(OC)cc2)cc1 | i | i | i | 1.7 | i | -14 | i | i | i
COCCOc1cc(NC(=O)c2sccc2Oc2ccc([N+](=O)[O-])cc2F)c(Cl)cc1Cl | i | i | i | 2.2 | 9* | -5 | i | i | i
O=C(NCC1CCCO1)c1ccc([N+](=O)[O-])s1 (stereo not drawn) | i | i | i | 1.8 | i | -6 | nt | nt | nt
Cc1ccc(N=Cc2cc(Cc3ccccc3Cl)cc([N+](=O)[O-])c2O)c(O)c1 | i | -8.8* | i | 1.9 | i | -11 | i | i | 65%*
O=C(COC(=O)c1c2c(nc3ccccc13)CCCC2)Nc1ccc2c(c1)OCO2 | i | -12* | i | -0.02 | i | -31 | 48%* | i | i
COc1ccc(C)cc1N(C(=O)c1cccc(F)c1)c1nc2ccccc2s1 | nt | nt | i | nt | nt | nt | nt | nt | nt
Cc1cc(OCC(=O)NC(C)(C)C)ccc1Cl | i | i | i | -0.71 | i | -4 | nt | nt | nt
SMILES | KCNQ1 act | KCNK9 block | KCNK3 block | Kir21 inh | KCNQ1 block | hERG protect | KCNK9 inh conf | Kir21 sel | HEK293 Tl ctr
Cc1cc(C)c(C(=O)N2CCCC(Nc3ccc(C)c(C)c3)C2)o1 (stereo not drawn) | i | i | i | -2.4 | i | -9 | i | i | i
c1ccc(-c2csc(NC3CCCCC3)n2)cc1 | i | i | i | -0.64 | i | -6 | i | i | i
O=C(NCc1ccc(Cl)cc1)C1CCN(c2nnc(N3CCCC3=O)s2)CC1 | i | i | i | 0.25 | i | -10 | nt | nt | nt
CC1CCN(c2ccccc2NC(=O)c2cc([N+](=O)[O-])ccc2N2CCOCC2)CC1 | i | -9.8* | i | 1.3 | 8* | -13 | 30%* | i | 30%*
CC(=O)N1CCN(C(=O)c2cccc(S(=O)(=O)NCc3ccccc3)c2)CC1 | i | i | i | 0.53 | i | -4 | nt | nt | nt
O=C(COc1cccc(Cl)c1Cl)Nc1ccc2c(c1)CCC2 | i | i | i | -0.47 | i | -5 | nt | nt | nt
CCn1cc(SCC(=O)N2CCc3ccccc32)c2ccccc21 | i | i | i | -0.76 | i | -7 | i | 40%* | i
Cc1cc(C(=O)N2CCN(C(c3ccccc3)c3ccccc3)CC2)no1 | i | i | i | -1.5 | i | -8 | nt | nt | nt
N#CC1=C(N)Oc2n[nH]c(-c3ccc(F)cc3)c2C1c1ccncc1 (stereo not drawn) | i | i | i | 0.25 | i | 2 | nt | nt | nt
CN1CCN(S(=O)(=O)c2cccc(C(=O)Nc3ccc(Br)cc3Br)c2)CC1 | i | i | i | -0.35 | i | -5 | nt | nt | nt
C/C(=N\NC(=O)c1ccc(OC2OCCOC2Oc2ccc(C(=O)N/N=C(\C)c3ccncc3)cc2)cc1)c1ccncc1 (stereo not drawn) | i | i | i | -2 | i | -9 | nt | nt | nt
Cc1noc(C)c1CSc1nnc(-c2ccccc2)n1N | i | i | i | -0.74 | i | -8 | nt | nt | nt
CCOC(=O)c1c(C)c(C(=O)N2CCc3ccccc3C2)c(C)n1CC | i | i | i | 1.4 | i | -13 | i | i | i
Cc1nc(SCc2ccccc2C#N)n[nH]1 | i | i | i | 0.41 | i | -6 | nt | nt | nt
